The list is not random: actives were taken first. Their share in the collection is about 4%.
TAAR1 antagonist: antagonists of human TAAR1 | actives 1.5% (n = 360,000) | AID 624466 | CHO RD-HGA16 TAAR1, Fluo-8 calcium fluorescence, antagonist | inhibition, % at 3 µM;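 active means inhibition above a per-plate cutoff, the mean inhibition of test compounds on that plate plus 3 SD, cut at about 49% in these data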;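 further: 0% = DMSO plus EC80 beta-PEA response and 100% = DMSO alone without agonist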
Target sequence (Q96RJ0 whole entry, looked up): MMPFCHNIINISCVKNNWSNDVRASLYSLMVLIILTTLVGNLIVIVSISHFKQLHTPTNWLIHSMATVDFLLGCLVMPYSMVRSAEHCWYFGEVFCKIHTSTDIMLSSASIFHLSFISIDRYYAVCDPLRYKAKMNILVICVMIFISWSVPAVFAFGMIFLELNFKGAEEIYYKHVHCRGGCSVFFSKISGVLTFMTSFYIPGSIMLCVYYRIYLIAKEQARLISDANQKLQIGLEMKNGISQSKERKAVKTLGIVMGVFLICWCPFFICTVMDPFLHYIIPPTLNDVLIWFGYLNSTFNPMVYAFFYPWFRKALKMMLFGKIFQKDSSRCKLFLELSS
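Assay system: RD-HGA16 CHO cells with stable hTAAR1 and Gα16 / Reagent: EC80 β-phenethylamine stimulus / Doses: 3 µM, single point / Timing: dye loading 75 min at 37 °C, then 30 min room temperature / Measured by: Fluo-8 intracellular calcium dye fluorescence, real-time kinetic reads / Controls: vehicle wells and EC80 agonist wells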
MPTP block: inhibitors of mitochondrial permeability transition pore | inhibition, % at 10 µM | AID 602449 | actives 1.4% (n = 360,000) | isolated mouse mitochondria, Ca2+ swelling absorbance, 30 min;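 active means inhibition of 50% or more, scaled per plate between neutral and stimulator controls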;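 further: 0% = DMSO wells given calcium and 100% = 1 mM EGTA wells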
TAAR1 agonist: human TAAR1 agonism; Q96RJ0; CHO RD-HGA16 TAAR1, Fluo-8 calcium fluorescence; vehicle wells 0%, saturating PEA agonist 100%; activation, % at 3 µM; actives 0.99% (n = 360,000); AID 624467;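 active means activation above the mean activation of all test compounds in the run plus 3 SD, cut at about 38% in these data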
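System: CHO-derived RD-HGA16 cells with stable Gα16 and human TAAR1 / Times: 17-24 h plating, Fluo-8 75 min 37 °C, 30 min RT / Technique: calcium-sensitive Fluo-8 signal, excitation 470-495, emission 515-575 nm / Measure: % activation relative to PEA EC100 response / Benchmarks: DMSO and PEA EC100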
GPR7 antagonist: blocks human GPR7 receptor signaling; P48145; GPR7-expressing cells, fluorescence antagonist assay; inhibition, % at 4.4 µM; actives 1.1% (n = 290,000); AID 1861; in the data active means inhibition above about 16%, passing the limit was not always enough;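 further: cells stimulated with the agonist NPW; 0% = agonist with vehicle and 100% = vehicle without agonist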
Target sequence (P48145 whole entry, looked up): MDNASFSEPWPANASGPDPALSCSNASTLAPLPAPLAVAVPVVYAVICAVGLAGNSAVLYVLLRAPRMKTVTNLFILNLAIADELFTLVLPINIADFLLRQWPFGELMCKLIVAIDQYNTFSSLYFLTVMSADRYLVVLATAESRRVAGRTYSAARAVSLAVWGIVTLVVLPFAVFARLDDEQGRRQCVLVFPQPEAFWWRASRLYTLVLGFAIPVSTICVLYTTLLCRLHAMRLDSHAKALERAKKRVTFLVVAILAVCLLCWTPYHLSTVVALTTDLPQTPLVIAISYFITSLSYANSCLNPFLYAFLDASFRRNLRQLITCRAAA
DAGLB inhibitor: diacylglycerol lipase beta (human) inhibition; inhibition, % at 5.17 µM; AID 504411; actives 0.059% (n = 340,000); HEK293T DAGLB membrane lysate, EnzChek fluorogenic substrate; in the data active means inhibition above about 34%;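 further: 0% = enzyme with vehicle and 100% = wells lacking enzyme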
MPTP counter: mitochondrial membrane potential, counter-screen; shares compounds with MPTP block; isolated mitochondria, Rhodamine 123 fluorescence; inhibition, % at 10 µM; actives 78% (n = 5,000); in the data active means inhibition above about 22%;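 further: 0% = DMSO vehicle and 100% = positive control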
MPTP swell DR: dose response confirmation of mitochondrial permeability transition pore inhibitors; IC50, µM; isolated mitochondria swelling, absorbance; actives 58% (n = 780); shares compounds with MPTP block; in the data active means IC50 below about 20 µM
MPTP cs DR: active in counter-screen for permeability transition pore inhibitors | shares compounds with MPTP block | isolated mitochondria counterscreen, fluorescence read-out | IC50, µM | actives 49% (n = 780); in the data active means IC50 below about 80 µM
Starred values were filed as active, the others as inactive; i = inactive; / = no result shown.

SMILES	TAAR1 antagonist	MPTP block	TAAR1 agonist	GPR7 antagonist	DAGLB inhibitor	MPTP counter	others
CCC(CC)C(=O)Nc1cccc(S(=O)(=O)c2cccc(NC(=O)C(CC)CC)c2)c1	-4.9	58.3*	6.8	-5.8	-3.6	36.0*
COc1ccc2c(c1)[C@@]1(OCCC=C[C@H]1C)C(=O)N2C/C=C(\C)CCC=C(C)C	13.8	/	2.5	/	/	/
COc1ccc(CCNC(=O)Cc2ccc(OCc3ccccc3)c(OC)c2[N+](=O)[O-])cc1OCc1ccccc1	44.0	75.6*	7.8	2.5	-5.2	54.9*
O=C(N[C@H](C(=O)N1CCC[C@H]1C(=O)NCc1ccccc1)C1CCCCC1)c1ccc(Cl)c(Cl)c1	-26.0	/	-1.4	/	/	/
Cc1c(Cl)ccc2sc(NC(=O)C3CC3)nc12	27.3	0.3	2.8	4.2	-11.5	/
Nc1cc(S(=O)(=O)c2ccc(N3CCCCC3)c(N)c2)ccc1N1CCCCC1	-4.5	93.5*	2.6	/	-10.7	105.4*
O=C(CSC1CCc2ccccc21)NNC(=O)Nc1ccc(Cl)cc1 (centres undefined)	-0.4	/	6.8	/	/	/
Cc1ccc(Sc2ccc(NC(=O)CCl)cc2)cc1C	31.7	51.8*	3.1	8.0	2.7	20.7*
CC1(C(=O)NS(=O)(=O)c2cccc(Cl)c2)CCN1C(=O)c1cccc2ccccc12 (centres undefined)	-22.1	0.4	0.8	/	/	/
CCOC(=O)c1ccc(NC(=O)CCc2nc(-c3cccc(C)c3)no2)cc1	8.4	85.1*	11.2	-5.1	-14.4	91.1*
C#CCNC(=O)c1ccc(OCc2ccccc2)cc1Cl	-29.1	-1.0	3.2	10.3	-1.8	/
CCOc1cc(CNCCc2ccc(S(N)(=O)=O)cc2)ccc1OCc1ccccc1	14.6	104.9*	16.4	26.1	-2.2	40.6*
CCOc1ccc(NC(=S)Nc2ccc(C)c([N+](=O)[O-])c2)cc1	7.6	85.5*	7.0	-2.1	0.4	89.7*
COc1ccc(CNC(=O)[C@@H](Cc2ccccc2)NC(=O)[C@H]2O[C@@H](n3cnc4c(=O)[nH]c(N)nc43)[C@H](O)[C@@H]2O)cc1	-12.1	/	0.6	/	/	/
CCOC(=O)C1=C(Nc2ccc(Br)cc2)C(=O)N(CC)C1	-33.6	/	0.8	/	/	/
CCc1cc2c(=O)c(-c3cnn(-c4ccccc4)c3)c(C)oc2cc1OCC(=O)Nc1ccc(F)c(F)c1	-14.3	80.2*	6.0	-9.6	1.8	-3.5	MPTP swell DR=>100;MPTP cs DR=>80
CCCCn1c(=N)n(CC(O)COc2ccccc2)c2ccccc21 (centres undefined)	-4.6	76.2*	12.2	9.7	0.2	2.8	MPTP swell DR=13*;MPTP cs DR=35.9*
Clc1cccc(N/N=C(\Cc2nc3ccccc3[nH]2)c2ccccc2)c1	3.3	72.3*	1.8	6.4	-4.5	69.5*
Cc1ccc(-c2noc(CCC(=O)NCC3CCN(Cc4cccc(C)c4)CC3)n2)cc1	12.7	66.7*	6.5	15.6	0.7	7.2	MPTP swell DR=8.81*;MPTP cs DR=23.7*
COc1ccc(-c2cc(NC=O)c3ncc(-c4ccc(OC)c(OC)c4)n3c2)cc1	-31.8	0.2	0.5	/	/	/
CCOC(=O)c1ccc(NC(=O)Oc2cc(C)c(Cl)cc2C(C)C)cc1	-17.8	63.9*	-1.0	-11.9	-5.7	68.6*
CNc1ncnc2c1ncn2[C@H]1CN(Cc2ccc(-c3ccccc3)cc2)C[C@@H](CO)O1	0.2	0.4	6.2	/	/	/
O=C(CSc1ccc(C(F)(F)F)cc1[N+](=O)[O-])Nc1ccccc1	31.2	59.0*	28.1	0.3	-4.1	60.9*
Cc1ccc(S(=O)(=O)N2C[C@H]3C(=O)C[C@@H](c4ccccc4)N(S(=O)(=O)c4ccc(C)cc4)[C@H]3C[C@H]2c2ccccc2F)cc1	-8.0	-0.3	1.9	/	/	/
COc1ccc(CNCCc2ccc(Cl)cc2)cc1OCc1ccccc1	/	86.0*	/	5.7	-0.2	84.0*
SMILES	TAAR1 antagonist	MPTP block	TAAR1 agonist	GPR7 antagonist	DAGLB inhibitor	MPTP counter	others
O=C(Nc1cc(Cl)cc(Cl)c1)Nc1cnccn1	-21.6	62.2*	8.5	0.4	1.8	101.3*
CN(C)CCN(C(=O)c1ccc(S(=O)(=O)N2CCCC2)cc1)c1nc2ccc(Br)cc2s1	-20.3	-0.3	6.8	0.9	0.3	/
CCNC(=O)N(C)[C@H]1C[C@H]2c3[nH]c4c(-c5ccccc5)cccc4c3CCN2C(=O)[C@H]1[C@H](C)O	18.4	/	3.5	/	/	/
O=C(NC1CCCC1)C(C1CC1)n1c(-c2ccncc2)nc2ccccc21 (centres undefined)	-15.5	0.8	1.9	/	/	/
COc1ccc(C2CC(c3ccccc3O)=NN2c2ccccc2)cc1 (centres undefined)	-17.7	0.4	11.5	/	-5.8	/
COc1cccc(CNC(=O)c2cc3c(C)nc4ccccc4c3o2)c1	26.3	59.9*	1.5	-5.0	-1.9	33.6*
CCCCn1c(/C=N/Nc2nc3ccccc3[nH]2)nc2ccccc21	5.3	100.4*	0.6	-1.7	3.7	84.0*
CCOC(=O)C(=N/O)/C(C)=N/NC(=O)C(=O)Nc1ccc(Cl)cc1	3.6	81.8*	5.0	-2.0	-3.0	68.7*
CCCCNS(=O)(=O)c1ccc2nc(SCC(=O)Nc3sccc3C#N)[nH]c2c1	47.5	79.4*	27.7	13.1	0.2	-3.6	MPTP swell DR=11.2*;MPTP cs DR=<2.5*
COc1ccccc1NC(=S)NNC(=S)Nc1ccc(OC(F)F)cc1	-5.2	97.0*	-3.0	0.9	0.2	81.3*
CCCCCCCCNC(C)C(O)c1ccc(SC(C)C)cc1 (centres undefined)	5.2	85.9*	33.4	-6.7	-0.7	11.1
CN(C)S(=O)(=O)Oc1cccc(C(=O)Nc2cccc(Cl)c2)c1	48.1	16.5	16.9	15.7	-3.2	/
COc1ccc(C2CC(c3ccccc3)=NN2c2ccc(N)cc2)cc1 (centres undefined)	16.8	73.1*	0.1	-5.7	6.2	71.0*
O=C(/C=C/c1cccc(C(F)(F)F)c1)Nc1cccc(C(F)(F)F)c1	44.6	86.6*	9.4	-5.7	-11.9	85.3*
CC1C(=O)N(Cc2cn(Cc3ccco3)nn2)CCS(=O)(=O)N1Cc1ccc(-c2ccc(Cl)c(Cl)c2)cc1 (centres undefined)	3.1	-1.1	0.6	/	3.1	/
O=C(NC(Nc1ncc(S(=O)(=O)c2ccc([N+](=O)[O-])cc2)s1)(C(F)(F)F)C(F)(F)F)c1ccc(Cl)cc1	11.0	99.7*	6.1	14.2	14.1	86.8*
NS(=O)(=O)c1ccc(CCNCc2cc(Br)ccc2OCc2ccccc2)cc1	44.6	65.9*	13.8	19.1	-3.6	52.2*
CCOC(=O)C1(C)CCCN(C(=O)c2ccccc2F)C1 (centres undefined)	1.6	1.6	1.4	/	/	/
CCOC(=O)/C(C(=O)Nc1ccc(Br)cc1)=C1/NC(C)(C)Cc2ccccc21	20.0	100.9*	6.7	-8.2	-4.7	89.0*

Source: PubChem BioAssay (several laboratories)
